Assay results from different studies.
SIRT5: NAD-dependent protein deacylase sirtuin-5, mitochondrial (SIRT5, Homo sapiens, UniProt Q9NXA8)
PDE4C: 3',5'-cyclic-AMP phosphodiesterase 4C (PDE4C, Homo sapiens, UniProt Q08493)
PKN1: Serine/threonine-protein kinase N1 (PKN1, Homo sapiens, UniProt Q16512)
CA9: Carbonic anhydrase 9 (CA9, Homo sapiens, UniProt Q16790)
PRSS1: Serine protease 1 (PRSS1, Bos taurus, UniProt P00760)

CC(NC(=O)c1ccccc1/N=C/c1c(O)ccc2ccccc12)c1ccccc1 (stereo not drawn)  IC50 (SIRT5; enzyme activity; inhibitor; HPLC): > 100000 nM
COc1ccc(C2=NN(C3CCCCCC3)C(=O)[C@@H]3CC=CC[C@H]23)cc1-c1ccc(C(N)=O)cc1 (relative stereo)  IC50 (PDE4C; enzyme activity; inhibitor): 501 nM
CC(C)C[C@H](CC(=O)NO)C(=O)N[C@@H](Cc1ccccc1)C(=O)NCCN1CCOCC1  IC50 (Matrix metalloproteinase-9 (MMP9, Homo sapiens, UniProt P14780); enzyme activity; inhibitor; fluorescence): 3 nM
NS(=O)(=O)c1ccc(Nc2nc(OCC3CCCCC3)c3[nH]cnc3n2)cc1  IC50 (PKN1; enzyme activity; inhibitor): 828 nM
COc1cc2c(c(OC)c1OC)-c1c(cc3c(c1OC)OCO3)C[C@H](C)[C@](C)(O)[C@H]2OC(=O)c1ccccc1  IC50 (Cytochrome P450 3A5 (CYP3A5, Homo sapiens, UniProt P20815); enzyme activity; inhibitor; 15 min; pH 7.4): 370 nM
COc1ccc(-c2nsc(NC(=O)[C@@H]3C[C@H]3C)c2C)cc1  IC50 (Metabotropic glutamate receptor 4 (GRM4, Homo sapiens, UniProt Q14833); calcium signal; antagonist): > 12500 nM
CCNC(=O)[C@H](CCCNC(=N)CF)NC(=O)c1ccccc1  IC50 (Protein-arginine deiminase type-4 (PADI4, Homo sapiens, UniProt Q9UM07); enzyme activity; inhibitor): 24300 nM
NS(=O)(=O)c1ccc(CCNC(=O)Nc2ccc(NC(=O)c3ccc(Cl)cc3)cc2)cc1  IC50 (CA9; enzyme activity; inhibitor): 96 nM
CN1CCN(Cc2ccc(-c3cnc4[nH]cc(-c5ccc6[nH]ccc6c5)c4c3)cc2)CC1  IC50 (PKN1; enzyme activity; inhibitor): 178 nM
CC(C)C[C@H](NC(=O)[C@H]1O[C@@H]1C(=O)O)C(=O)NCCCCN=C(N)N  IC50 (Cathepsin L2 (CTSV, Homo sapiens, UniProt O60911); enzyme activity; inhibitor): 5.41 nM
CCCC[C@H](NC(=O)C1CN(C)C1)c1ncc(-c2cc3ccccc3nc2OC)[nH]1  IC50 (Histone deacetylase 9 (HDAC9, Homo sapiens, UniProt Q9UKV0); enzyme activity; inhibitor): > 30000 nM
O=c1c(O)c(-c2ccc(O)c(O)c2)oc2cc(O)cc(O)c12  IC50 (Sulfotransferase 1A1 (SULT1A1, Homo sapiens, UniProt P50225, R213H); enzyme activity; inhibitor): 232 nM
CC(C)c1cc(CNc2nc(Nc3cc(C4CC4)[nH]n3)cc(N3CCN(C)CC3)n2)on1  IC50 (PKN1; enzyme activity; inhibitor): 20 nM
NS(=O)(=O)c1cc(NC(=O)CCc2nnc(-c3ccc(Cl)cc3)o2)ccc1O  IC50 (CA9; enzyme activity; inhibitor): 30.2 nM
CN1CCN(c2ccc(Nc3ncc4cc(C#N)c(=O)n(C5CCCC5)c4n3)cc2)CC1  IC50 (PKN1; enzyme activity; inhibitor): 7050 nM
CNC(=O)c1ccc(NC(=O)CN(Cc2ccc(Cl)cc2)C(=O)c2ccc(S(N)(=O)=O)c(C)c2)c(F)c1  IC50 (CA9; enzyme activity; inhibitor): 28.8 nM
Cc1c[nH]c2nc(Nc3ccc(N4CCN(C)CC4)c(F)c3)nc(-c3cccc(CC#N)c3)c12  IC50 (PKN1; enzyme activity; inhibitor): 187 nM
O=C(O)CCNC(=S)NCCCC[C@H](NS(=O)(=O)c1cccc(F)c1)C(=O)N[C@@H](Cc1c[nH]c2ccccc12)C(=O)NC1CCC1  IC50 (SIRT5; enzyme activity; inhibitor; fluorescence): 93 nM
NS(=O)(=O)c1cc(C(=O)N2CCCCC2C(=O)Nc2cc(Cl)ccc2Cl)ccc1F (stereo not drawn)  IC50 (CA9; enzyme activity; inhibitor): 30.2 nM
CC[C@@H](C(=O)Nc1ccc(C(N)=O)c(F)c1)n1cc(OC)c(-c2cc(Cl)ccc2-n2cc(C(F)(F)F)nn2)cc1=O  IC50 (Urokinase-type plasminogen activator (PLAU, Homo sapiens, UniProt P00749); enzyme activity; inhibitor): > 10000 nM
COc1cc(/C=N/n2c(C)nc3ccc(Br)cc3c2=O)ccc1OCc1ccc(Cl)cc1  IC50 (PRSS1; enzyme activity; inhibitor): 47800 nM
Cc1ccc(S(=O)(=O)N=C2C=C(Sc3nnc[nH]3)C(=O)c3ccccc32)cc1  IC50 (Induced myeloid leukemia cell differentiation protein Mcl-1 (MCL1, Homo sapiens, UniProt Q07820); ligand displacement; FP): 450 nM
Cc1ccc(C(=O)NCCC(=O)NCc2cc(S(N)(=O)=O)ccc2F)c(O)c1  IC50 (CA9; enzyme activity; inhibitor): 1660 nM
Cc1nc2ccccc2c(=O)n1NC(=O)CSc1nc2ccccc2c(=O)n1-c1ccccc1  IC50 (PRSS1; enzyme activity; inhibitor): 3730 nM
CN(C)Cc1ccc(N2CCN(C(=O)c3ccc(Cl)c(S(N)(=O)=O)c3)CC2)nc1  IC50 (CA9; enzyme activity; inhibitor): 5700 nM
COc1cc(NCC(=O)Nn2c(C)nc3ccc(Cl)cc3c2=O)cc(OC)c1OC  IC50 (PRSS1; enzyme activity; inhibitor): 54300 nM
CN(C)c1ccc(/C=C2/SC(Nc3ccc(S(N)(=O)=O)cc3)=NC2=O)cc1  IC50 (CA9; enzyme activity; inhibitor): 76.1 nM
CCOCc1nc(O)c(-c2nnc(Cc3ccc(Cl)cn3)o2)c(O)c1-c1c(OC)cccc1OC  IC50 (Beta-1 adrenergic receptor (ADRB1, Homo sapiens, UniProt P08588); ligand displacement; radioligand): > 30000 nM
CC(C)C(=O)Nc1ccc(C(=O)N2CCC(C(=O)Nc3ccc(S(N)(=O)=O)cc3)CC2)cc1  IC50 (CA9; enzyme activity; inhibitor): 37.2 nM
COc1cc(/C=N/n2c(C)nc3ccc(C)cc3c2=O)cc([N+](=O)[O-])c1O  IC50 (PRSS1; enzyme activity; inhibitor): 55700 nM
Cn1ncc(Cl)c1-c1cc(C(=O)N[C@H](CN)Cc2ccc(F)c(F)c2)oc1Cl  IC50 (PKN1; enzyme activity; inhibitor): 19 nM
NS(=O)(=O)c1ccc(NC2=NC(=O)C(CC(=O)Nc3ccc(Br)cc3)S2)cc1 (stereo not drawn)  IC50 (CA9; enzyme activity; inhibitor): 52 nM
COc1cc(/C=N/n2c(C)nc3ccc(C)cc3c2=O)ccc1OCc1ccccc1  IC50 (PRSS1; enzyme activity; inhibitor): 108000 nM
O=C1NC(=O)C(c2cnc3ccccn23)=C1c1cn2c3c(cc(F)cc13)CN(C(=O)N1CCCCC1)CC2  IC50 (PKN1; enzyme activity; inhibitor): 108 nM
O=C(NO)c1ccc(CN(c2cnccn2)c2cnccn2)cc1  IC50 (SIRT5; enzyme activity; inhibitor): > 10000 nM
Cc1cc(Nc2cc(CN3CCOCC3)c3nc(C)c(Cc4ccc(Cl)cc4F)n3n2)n[nH]1  IC50 (PKN1; enzyme activity; inhibitor): 4070 nM
CC(C)c1nc(CN(C)C(=O)N[C@@H](CCN2CCOCC2)C(=O)N[C@H](CC[C@H](Cc2ccccc2)NC(=O)OCc2cncs2)Cc2ccccc2)cs1  IC50 (Solute carrier family 22 member 7 (SLC22A7, Homo sapiens, UniProt Q9Y694); transporter uptake; inhibitor): > 100000 nM
N#CCNC(=O)c1ccc(-c2ccnc(Nc3ccc(N4CCOCC4)cc3)n2)cc1  IC50 (PKN1; enzyme activity; inhibitor): 278 nM
COc1ccc([C@@H]2CN(C(=O)[C@@H](O)CO)C[C@@]2(C)[C@@H](C)O)cc1OC1CN(c2ccc(C)cn2)C1  IC50 (PDE4C; enzyme activity; inhibitor): 2.4 nM
